Assay results: article PMC7949150 (The Journal of Biological Chemistry, 2021)

Columns and labels:
[1] = Plasma protein binding; assay type: in vitro ADME
[2] = tested on: H3K27me3 levels in KARPAS-422 tumors; assay: Tumor pharmacodynamic assay; assay type: in vivo, mice; conditions: Day 12
[3] = target: PRC2 (Homo sapiens, UniProt Q15910); assay: Differential scanning fluorimetry binding assay; conditions: 750 nM PRC2, 20 μM compound, 200 μM activating peptide; mean ± SEM, N = 3
Procedure, shortened: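 In-house pentameric PRC2 was mixed with test compound, H3K27me3 activator peptide and 4× thermal-shift dye in 50 mM Hepes pH 7.4, 100 mM NaCl, 1 mM TCEP, 0.2% DMSO. The mix was equilibrated 90 min at RT, then melted from 25 °C to 95 °C at 0.05 °C/s in a real-time PCR instrument. Tm was taken from the first-derivative peak and from a Boltzmann fit. ΔTm is compound minus DMSO control.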

Chain of PRC2 (Q15910 whole entry): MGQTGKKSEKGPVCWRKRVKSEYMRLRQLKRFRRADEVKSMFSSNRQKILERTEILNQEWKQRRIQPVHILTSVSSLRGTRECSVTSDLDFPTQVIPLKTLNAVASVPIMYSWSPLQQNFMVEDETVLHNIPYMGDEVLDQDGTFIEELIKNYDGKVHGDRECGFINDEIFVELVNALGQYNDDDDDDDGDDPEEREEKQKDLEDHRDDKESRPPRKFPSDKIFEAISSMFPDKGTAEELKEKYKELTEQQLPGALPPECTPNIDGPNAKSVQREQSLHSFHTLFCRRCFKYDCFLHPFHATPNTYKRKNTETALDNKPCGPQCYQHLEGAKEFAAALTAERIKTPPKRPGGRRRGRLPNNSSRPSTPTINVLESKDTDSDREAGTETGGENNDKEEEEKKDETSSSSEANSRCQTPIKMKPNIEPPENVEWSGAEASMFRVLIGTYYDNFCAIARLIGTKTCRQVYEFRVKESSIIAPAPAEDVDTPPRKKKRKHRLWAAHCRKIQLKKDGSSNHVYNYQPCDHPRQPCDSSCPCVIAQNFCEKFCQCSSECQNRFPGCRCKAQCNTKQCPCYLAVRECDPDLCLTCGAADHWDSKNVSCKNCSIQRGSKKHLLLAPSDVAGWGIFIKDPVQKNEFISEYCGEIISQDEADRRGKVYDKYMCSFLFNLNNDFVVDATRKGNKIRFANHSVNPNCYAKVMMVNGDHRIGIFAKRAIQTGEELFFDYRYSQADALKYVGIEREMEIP
Chain of PRC2 (O75530 whole entry partner): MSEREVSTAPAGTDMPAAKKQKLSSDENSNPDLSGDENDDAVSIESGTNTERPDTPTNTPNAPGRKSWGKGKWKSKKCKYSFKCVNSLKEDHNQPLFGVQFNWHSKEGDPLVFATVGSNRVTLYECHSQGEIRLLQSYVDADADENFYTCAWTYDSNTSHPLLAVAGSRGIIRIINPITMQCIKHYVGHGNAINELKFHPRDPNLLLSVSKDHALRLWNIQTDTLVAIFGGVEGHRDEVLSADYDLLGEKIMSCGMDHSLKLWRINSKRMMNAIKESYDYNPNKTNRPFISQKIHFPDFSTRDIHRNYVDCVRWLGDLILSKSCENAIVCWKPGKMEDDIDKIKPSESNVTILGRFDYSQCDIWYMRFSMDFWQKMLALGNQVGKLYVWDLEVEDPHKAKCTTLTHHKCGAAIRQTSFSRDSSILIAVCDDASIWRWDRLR
Chain of PRC2 (Q15022 whole entry partner): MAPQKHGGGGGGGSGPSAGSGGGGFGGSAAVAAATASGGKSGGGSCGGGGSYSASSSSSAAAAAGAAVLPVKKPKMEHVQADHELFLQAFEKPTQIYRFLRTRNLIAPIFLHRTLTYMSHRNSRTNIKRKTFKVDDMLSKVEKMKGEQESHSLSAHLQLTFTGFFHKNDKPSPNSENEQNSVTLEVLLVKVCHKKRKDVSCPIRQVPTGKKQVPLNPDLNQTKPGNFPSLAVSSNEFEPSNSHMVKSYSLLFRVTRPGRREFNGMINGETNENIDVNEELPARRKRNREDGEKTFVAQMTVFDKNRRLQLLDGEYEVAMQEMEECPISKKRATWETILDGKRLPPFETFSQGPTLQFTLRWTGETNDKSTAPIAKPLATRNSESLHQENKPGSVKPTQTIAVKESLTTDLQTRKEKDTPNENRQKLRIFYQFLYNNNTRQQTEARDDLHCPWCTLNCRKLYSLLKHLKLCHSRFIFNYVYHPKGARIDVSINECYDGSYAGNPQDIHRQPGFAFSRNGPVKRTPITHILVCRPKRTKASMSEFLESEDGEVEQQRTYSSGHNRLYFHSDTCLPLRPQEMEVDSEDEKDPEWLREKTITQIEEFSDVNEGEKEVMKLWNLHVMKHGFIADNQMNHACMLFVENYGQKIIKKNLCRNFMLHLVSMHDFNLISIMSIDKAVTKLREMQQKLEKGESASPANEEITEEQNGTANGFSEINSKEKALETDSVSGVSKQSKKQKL
Chain of PRC2 (Q16576 whole entry partner): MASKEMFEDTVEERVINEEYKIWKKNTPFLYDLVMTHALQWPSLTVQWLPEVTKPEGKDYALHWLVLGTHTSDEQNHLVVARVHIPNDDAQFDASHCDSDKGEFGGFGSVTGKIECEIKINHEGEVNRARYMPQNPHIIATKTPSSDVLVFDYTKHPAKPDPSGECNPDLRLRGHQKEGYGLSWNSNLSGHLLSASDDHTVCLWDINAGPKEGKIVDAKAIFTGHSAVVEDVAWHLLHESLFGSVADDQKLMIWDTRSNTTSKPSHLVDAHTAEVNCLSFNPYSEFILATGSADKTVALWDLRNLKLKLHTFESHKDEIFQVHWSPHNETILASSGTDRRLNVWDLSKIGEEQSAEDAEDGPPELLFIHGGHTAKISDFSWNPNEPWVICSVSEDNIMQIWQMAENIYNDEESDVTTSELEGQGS
Chain of PRC2 (Q09028 whole entry partner): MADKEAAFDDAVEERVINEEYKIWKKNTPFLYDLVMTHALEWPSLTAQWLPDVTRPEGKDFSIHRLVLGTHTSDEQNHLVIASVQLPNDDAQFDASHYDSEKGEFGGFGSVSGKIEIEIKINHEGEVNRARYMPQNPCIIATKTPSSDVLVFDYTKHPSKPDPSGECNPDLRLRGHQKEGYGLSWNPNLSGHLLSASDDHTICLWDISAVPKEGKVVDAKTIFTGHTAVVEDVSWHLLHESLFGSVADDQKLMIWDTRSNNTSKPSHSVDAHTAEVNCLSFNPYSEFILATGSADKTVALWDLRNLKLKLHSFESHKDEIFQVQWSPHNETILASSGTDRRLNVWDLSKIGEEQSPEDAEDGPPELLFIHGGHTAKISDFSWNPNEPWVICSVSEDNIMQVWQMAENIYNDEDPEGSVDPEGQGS

| SMILES | total plasma levels (25 mg/kg QD PO, 1 h postdose on Day 12) [ng/mL] | total concentration in tumors (female, CB-17 SCID, mouse, in vivo) [ng/g] | fraction unbound [1] | reduction in H3K27me3 levels in tumors ([2]; 25 mg/kg QD PO) | H3K27me3 levels in tumors ([2]; 160 mg/kg BID PO) | ΔTmD (first derivative melting peak) [3] [°C] |
| --- | --- | --- | --- | --- | --- | --- |
| CCN(c1cc(-c2ccc(CN3CCOCC3)cc2)cc(C(=O)NCc2c(C)cc(C)[nH]c2=O)c1C)C1CCOCC1 [Tazemetostat] | 6100 | 730 | 0.009 | no statistically significant reduction | significant loss of H3K27me3 levels |  |
| COc1cc(C)[nH]c(=O)c1CNC(=O)c1c(C)n([C@H](C)C2CCN(CC(F)(F)F)CC2)c2ccccc12 [CPI-1205, (R)-N-((4-Methoxy-6-methyl-2-oxo-1,2-dihydropyridin-3-yl)methyl)-2-methyl-1-(1-(1-(2,2,2-trifluoroethyl)piperidin-4-yl)ethyl)-1H-indole-3-carboxamide] |  |  |  |  |  | 11.54 ± 0.05 |
